Data on 6 compounds can be found in ChEMBL document CHEMBL2384924, “Antagonists for the orphan G-protein-coupled receptor GPR55 based on a coumarin scaffold” (J Med Chem, 2013).

Test [1] deals with T1, Cannabinoid receptor 2 (Homo sapiens, UniProt P34972). As to the kind of experiment: Antagonist activity at human CB2 receptor expressed in CHOK1 cells assessed as inhibition of forskolin-stimulated cAMP level at 10 uM. In kind it is functional, cell-based. The conditions noted are these: CHO-K1. (cAMP levels reflect the balance of adenylyl cyclase and phosphodiesterase activity.)
T1 sequence (P34972 whole entry): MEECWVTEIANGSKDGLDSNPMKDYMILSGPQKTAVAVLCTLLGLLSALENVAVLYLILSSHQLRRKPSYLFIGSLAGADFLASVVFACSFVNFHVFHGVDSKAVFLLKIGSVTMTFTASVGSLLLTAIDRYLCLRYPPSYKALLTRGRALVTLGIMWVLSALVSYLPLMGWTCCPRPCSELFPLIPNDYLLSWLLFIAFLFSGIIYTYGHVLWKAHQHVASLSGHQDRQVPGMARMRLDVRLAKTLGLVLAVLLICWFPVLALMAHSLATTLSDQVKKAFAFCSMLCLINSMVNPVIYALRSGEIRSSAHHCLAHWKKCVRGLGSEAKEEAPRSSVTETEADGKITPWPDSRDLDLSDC

Test [2] deals with T2, Cannabinoid receptor 1 (Homo sapiens, UniProt P21554). The test is described as follows: Antagonist activity at human CB1 receptor expressed in CHOK1 cells assessed as inhibition of forskolin-stimulated cAMP level at 10 uM. In kind it is functional, cell-based. As to conditions: CHO-K1.
T2 sequence (P21554 whole entry, the tested form may be a part): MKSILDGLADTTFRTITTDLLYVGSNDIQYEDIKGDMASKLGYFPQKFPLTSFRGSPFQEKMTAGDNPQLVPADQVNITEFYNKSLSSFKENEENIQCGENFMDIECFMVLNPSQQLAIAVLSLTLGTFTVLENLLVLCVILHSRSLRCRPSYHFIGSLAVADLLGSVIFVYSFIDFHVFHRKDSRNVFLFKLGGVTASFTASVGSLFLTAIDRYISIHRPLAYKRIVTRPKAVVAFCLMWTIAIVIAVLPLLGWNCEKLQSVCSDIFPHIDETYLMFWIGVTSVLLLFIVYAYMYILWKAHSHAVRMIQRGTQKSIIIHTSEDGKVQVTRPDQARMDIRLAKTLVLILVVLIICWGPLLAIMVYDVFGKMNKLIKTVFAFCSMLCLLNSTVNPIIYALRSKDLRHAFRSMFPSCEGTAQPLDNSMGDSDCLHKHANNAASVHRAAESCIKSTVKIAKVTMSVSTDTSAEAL
In test [3] the target is T3, G-protein coupled receptor 55 (Homo sapiens, UniProt Q9Y2T6). As to the kind of experiment: Agonist activity at human GPR55 transfected in CHO cells at 10 uM after 90 mins by beta-arrestin translocation assay. In kind it is cell-based. Put shortly: (§1)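 CHO cells stably expressing human GPR55 (β-galactosidase fragment complementation) were seeded at 20,000 cells/well in Opti-MEM with 2% FCS for 24 h at 37°C. Compound was diluted in PBS with 10% DMSO and 0.1% BSA, screened at 10 µM and incubated 90 min at 37°C. Galacton-Star/Emerald-II/lysis buffer (1:5:19) was added for 60 min at RT, then luminescence was read. Response is relative to 1 µM LPI (100%).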
T3 sequence (Q9Y2T6 whole entry, the tested form may be a part): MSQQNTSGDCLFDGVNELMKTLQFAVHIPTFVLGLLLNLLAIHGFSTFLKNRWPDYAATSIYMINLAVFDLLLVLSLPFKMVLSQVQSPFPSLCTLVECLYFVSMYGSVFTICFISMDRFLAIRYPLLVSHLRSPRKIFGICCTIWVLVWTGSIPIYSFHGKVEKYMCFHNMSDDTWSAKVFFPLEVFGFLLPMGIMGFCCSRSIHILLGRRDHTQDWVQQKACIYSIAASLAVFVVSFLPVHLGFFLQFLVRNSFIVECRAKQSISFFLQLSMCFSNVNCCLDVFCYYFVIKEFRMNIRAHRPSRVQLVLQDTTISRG

Test [4] concerns the target T1, Cannabinoid receptor 2. The test is described as follows: Displacement of [3H]-CP55,940 from human CB2 receptor transfected in CHOK1 cells. In kind it is cell-based, CHO-K1. Put shortly: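 CHO cells stably expressing human CB2 supplied the membranes, 1 µg protein per vial. Compounds were screened at 10 µM, and full competition curves were run where inhibition was about 50% or more. Three independent experiments in duplicate.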
(Loss of bound radioactivity is the signal in a displacement assay; it reports binding, not function.)

Test [5] deals with T2, Cannabinoid receptor 1. The test is described as follows: Displacement of [3H]-CP55,940 from human CB1 receptor transfected in CHOK1 cells. In kind it is cell-based, CHO-K1.
The target in test [6] is T4, N-arachidonyl glycine receptor (Homo sapiens) (UniProt Q14330).
T4 sequence (whole entry): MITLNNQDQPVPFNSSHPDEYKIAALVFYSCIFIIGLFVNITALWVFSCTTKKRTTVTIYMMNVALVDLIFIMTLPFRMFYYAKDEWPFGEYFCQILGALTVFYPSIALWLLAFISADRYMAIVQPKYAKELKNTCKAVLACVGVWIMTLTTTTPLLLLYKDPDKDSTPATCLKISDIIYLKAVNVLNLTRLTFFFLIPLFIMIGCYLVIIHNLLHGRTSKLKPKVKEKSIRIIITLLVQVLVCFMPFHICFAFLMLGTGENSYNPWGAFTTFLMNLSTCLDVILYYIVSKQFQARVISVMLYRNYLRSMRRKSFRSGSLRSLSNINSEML
As to the kind of experiment: Antagonist activity at human GPR18 transfected in CHO cells assessed as delta9-THC-induced beta-arrestin recruitment at 10 uM incubated 60 mins prior to delta9-THC addition by beta-arrestin translocation assay. Set-up: scale not given: the % may be the effect or the level left. In kind it is cell-based. A digest of the protocol:
(§2)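 CHO cells stably expressing human GPR18 were seeded at 20,000 cells/well for 24 h at 37°C. Compound in PBS/10% DMSO/0.1% BSA was added 60 min before the GPR18 agonist 3 at 10 µM. The supplier's detection reagent was used, and luminescence was read after 60 min at RT. Screening was at 10 µM (% inhibition); IC50 from concentration-inhibition curves. Three independent experiments in duplicate.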
For orientation: Activated receptors often draw arrestin, which recruitment assays turn into a signal.

The target in test [7] is T5, N-arachidonyl glycine receptor (Homo sapiens, UniProt Q14330).
T5 sequence (Q14330 whole entry): T4 sequence (whole entry)
As to the kind of experiment: Antagonist activity at human GPR18 transfected in CHO cells assessed as delta9-THC-induced beta-arrestin recruitment incubated 60 mins prior to delta9-THC addition by beta-arrestin translocation assay. In kind it is cell-based. Put shortly:
as §2

In test [8] the target is T3, G-protein coupled receptor 55. As to the kind of experiment: Antagonist activity at human GPR55 transfected in CHO cells assessed as inhibition of LPI-induced beta-arrestin recruitment incubated 60 mins prior to LPI addition by beta-arrestin translocation assay. In kind it is cell-based. A digest of the protocol: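 CHO cells stably expressing human GPR55 were seeded at 20,000 cells/well for 24 h at 37°C. Compound in PBS/10% DMSO/0.1% BSA was added 60 min before 1 µM LPI. Galacton-Star/Emerald-II/lysis buffer (pH 8) was applied for 60 min at RT, with luminescence read-out. Screening was at 10 µM (% inhibition). IC50 was measured where inhibition exceeded 60%. Three independent experiments in duplicate.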

Test [9] addresses T1, Cannabinoid receptor 2. As to the kind of experiment: Agonist activity at human CB2 receptor expressed in CHOK1 cells assessed as […] of forskolin-stimulated cAMP level at 10 uM. In kind it is functional, cell-based. As to conditions: CHO-K1.
Test [10] concerns the target T3, G-protein coupled receptor 55. As to the kind of experiment: Antagonist activity at human GPR55 transfected in CHO cells assessed as inhibition of LPI-induced beta-arrestin recruitment incubated 60 mins prior to LPI addition by Gaddum method. In kind it is cell-based. Put shortly:
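In the human GPR55 CHO β-arrestin luminescence assay, full LPI concentration-response curves were run without and with 3-4 antagonist concentrations. Antagonist was preincubated 1 h, then incubated with agonist […]. KB was estimated by the Gaddum method. Three independent experiments in duplicate.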

For test [11], the target named is T2, Cannabinoid receptor 1. The test is described as follows: Agonist activity at human CB1 receptor expressed in CHOK1 cells assessed as […] of forskolin-stimulated cAMP level at 10 uM. In kind it is functional, cell-based. As to conditions: CHO-K1.
Test [12] deals with T3, G-protein coupled receptor 55. As to the kind of experiment: Antagonist activity at human GPR55 expressed in HEK293 cells assessed as inhibition of LPI-induced beta-arrestin recruitment incubated 60 mins prior to LPI addition by beta-arrestin translocation assay. In kind it is cell-based. Set-up: scale not given: the % may be the effect or the level left.
For test [13] the target is unchanged. The test is described as follows: Agonist activity at human GPR55 transfected in CHO cells after 90 mins by beta-arrestin translocation assay relative to LPI. In kind it is cell-based. A digest of the protocol: as §1

The source made the active and inactive calls. Unless noted, the calls are words filed in the database; no cut-off is given here.

For orientation: Ki means the equilibrium dissociation constant of an inhibitor or competing ligand from its target. The term IC50 denotes the concentration that gives 50% inhibition. As for `CCCCCc1cc(OC)c2cc(Cc3ccc(Br)cc3)c(=O)oc2c1`, the inhibition result in test [1] and in test [2] was “Active” each time. Further, in test [3], the outcome was inactive. Moreover, the values for the Ki in test [4] and in test [5] were 0.578 µM and 10.2 µM, respectively. The Activity in test [6] worked out at 30%. Moreover, the figures for the IC50 in test [7] and in [8] were over 10 µM and 3.76 µM, respectively.

For `CCCCCCCC(C)(C)c1cc(O)c2cc(Cc3ccccc3O)c(=O)oc2c1`, the outcome in [9] was Active. Also, the outcome in test [3] was inactive. In addition, in test [10], the Kb was determined as 0.561 µM. In test [7], the half-maximal inhibitory concentration (IC50) stood at 12.5 µM. In [8], the IC50 came out at 0.113 µM and the inhibition entry was “Dose-dependent effect”.

Regarding `CCCCCc1cc(OC)c2cc(Cc3cccc(OC)c3)c(=O)oc2c1`, the outcome in test [9] and in test [11] was Active. The result in test [3] was inactive. The Kb in test [10] was 16.5 µM; in [8] (read-out: pA2 (converted)), 7.94 pM. The Activity in test [6] came to 33%. The IC50 in test [7] was over 10 µM; in test [8] it was 3.23 µM.

With `C=C(C)[C@@H]1CCC(C)=C[C@H]1c1c(O)cc(CCC)cc1O`, the Activity in test [12] came to 56%.

A word on the EC50: it is the concentration needed to bring the measured effect to its halfway point. Turning to `CCCCC/C=C\C/C=C\C/C=C\C/C=C\CCCC(=O)O[C@H](CO)COP(=O)(O)O[C@@H]1[C@H](O)[C@H](O)[C@@H](O)[C@H](O)[C@H]1O`, the EC50 in [13] stood at 1 µM.

`CCCc1cc(O)c2c(c1)OC(C)(C)[C@@H]1CCC(C)=C[C@@H]21`: the Activity in test [12] is 50%.
